Results published in ChEMBL document CHEMBL4715835, “Lipidic synthetic alkaloids as SK3 channel modulators. Synthesis and biological evaluation of 2-substituted tetrahydropyridine derivatives with potential anti-metastatic activity” (Eur J Med Chem, 2020).

What was measured:
[1] = Toxicity in human HCT-116 cells assessed as reduction in cell number after 48 hrs by Hoechst 33342 staining based assay
How it was run: (§1)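 4000 cells per well. Cells exposed 24 h after seeding to 6 concentrations ([…]) for 48 h. They were then fixed in cold 90% ethanol/5% acetic acid for 20 min and nuclei stained with Hoechst 33342. Plates imaged on a high-content reader. IC₅₀ calculated; normal diploid skin fibroblasts served as control cells.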

MDA-MB-435 [2] = assay: Toxicity in human MDA-MB-435 cells assessed as mortality at 1 uM measured after 24 hrs by MTT assay relative to control; format: cell-based; conditions: mda-mb-435, 24 h
How it was run: (§2)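 MTT viability assay: about 4 × 10⁴ MDA-MB-435s cells seeded in triplicate with the molecules (tested series 100 nM, 300 nM, 1 µM, 3 µM, 10 µM) and kept 24 h at 37 °C. Medium was then removed and cells incubated 45 min at 37 °C with tetrazolium salt, which viable cells reduce to formazan. Results given as % mortality.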

MDA-MB-435 [3] = assay: Toxicity in human MDA-MB-435 cells assessed as mortality at 3 uM measured after 24 hrs by MTT assay relative to control; format: cell-based; conditions: mda-mb-435, 24 h; how it was run: as §2
[4] = Toxicity in human Huh-7 cells assessed as reduction in cell number after 48 hrs by Hoechst 33342 staining based assay; how it was run: as §1
[5] = Toxicity in human MDA-MB-231 cells assessed as reduction in cell number after 48 hrs by Hoechst 33342 staining based assay; how it was run: as §1
[6] = Toxicity in human PC-3 cells assessed as reduction in cell number after 48 hrs by Hoechst 33342 staining based assay; how it was run: as §1
[7] = Toxicity in human MCF7 cells assessed as reduction in cell number after 48 hrs by Hoechst 33342 staining based assay; how it was run: as §1
[8] = Toxicity in human Caco-2 cells assessed as reduction in cell number after 48 hrs by Hoechst 33342 staining based assay; how it was run: as §1
[9] = Toxicity in human NCI-H727 cells assessed as reduction in cell number after 48 hrs by Hoechst 33342 staining based assay; how it was run: as §1
[10] = Toxicity in human skin fibroblasts assessed as reduction in cell number after 48 hrs by Hoechst 33342 staining based assay; format: tissue-based, Fibroblast; how it was run: as §1
MDA-MB-435 [11] = assay: Toxicity in human MDA-MB-435 cells assessed as mortality at 10 uM measured after 24 hrs by MTT assay relative to control; format: cell-based; conditions: mda-mb-435, 24 h; how it was run: as §2

## CCCCCCCC/C=C\CCCCCCC[C@@H](O)C[C@@H]1C=CCCN1C
[1]
  IC50 at 48 h: 10 µM
MDA-MB-435 [2]
  mortality: 30%
MDA-MB-435 [3]
  mortality: 80%
[4]
  IC50 at 48 h: 10 µM
[5]
  IC50 at 48 h: 8 µM
[6]
  IC50 at 48 h: 7 µM
[7]
  IC50 at 48 h: 10 µM
[8]
  IC50 at 48 h: 8 µM
[9]
  IC50 at 48 h: 9 µM
[10]
  IC50 at 48 h: 9 µM

## CCCCCCCCCCCCCCCCCCC[C@H](C[C@@H]1C=CCCN1C)OC(C)=O
[1]
  IC50 at 48 h: > 25 µM
MDA-MB-435 [11]
  mortality: 20%
MDA-MB-435 [2]
  mortality: 0%
[4]
  IC50 at 48 h: > 25 µM
[5]
  IC50 at 48 h: > 25 µM
[6]
  IC50 at 48 h: > 25 µM
[7]
  IC50 at 48 h: > 25 µM
[8]
  IC50 at 48 h: 17 µM
[9]
  IC50 at 48 h: > 25 µM
[10]
  IC50 at 48 h: > 25 µM

## CCCCCCCCCCCCCCCCC[C@@H](O)C[C@@H]1C=CCCN1C
[1]
  IC50 at 48 h: > 25 µM
MDA-MB-435 [11]
  mortality: 80%
MDA-MB-435 [2]
  mortality: 0%
[4]
  IC50 at 48 h: > 25 µM
[5]
  IC50 at 48 h: > 25 µM
[6]
  IC50 at 48 h: > 25 µM
[7]
  IC50 at 48 h: > 25 µM
[8]
  IC50 at 48 h: 21 µM
[9]
  IC50 at 48 h: > 25 µM
[10]
  IC50 at 48 h: > 25 µM

## CCCCCCCCCCCCCCCCC[C@@H](O)C[C@@H]1CCCCN1C
MDA-MB-435 [11]
  mortality: 35%
MDA-MB-435 [2]
  mortality: 0%

## CCCCCCCC/C=C\CCCCCCCC(O)Cc1ccccn1 (stereo unspecified)
MDA-MB-435 [2]
  mortality: 20%
MDA-MB-435 [3]
  mortality: 25%

## CCCCCCCCCCCCCCCCCCC[C@@H](O)C[C@@H]1C=CCCN1C
[1]
  IC50 at 48 h: > 25 µM
MDA-MB-435 [2]
  mortality: 20%
MDA-MB-435 [3]
  mortality: 30%
[4]
  IC50 at 48 h: > 25 µM
[5]
  IC50 at 48 h: > 25 µM
[6]
  IC50 at 48 h: > 25 µM
[7]
  IC50 at 48 h: > 25 µM
[8]
  IC50 at 48 h: > 25 µM
[9]
  IC50 at 48 h: > 25 µM
[10]
  IC50 at 48 h: > 25 µM

## CCCCCCCCCCCCCCCCC[C@H](C[C@@H]1C=CCCN1C)OC(C)=O
[1]
  IC50 at 48 h: 16 µM
MDA-MB-435 [11]
  mortality: 70%
MDA-MB-435 [2]
  mortality: 5%
[4]
  IC50 at 48 h: 22 µM
[5]
  IC50 at 48 h: 21 µM
[6]
  IC50 at 48 h: 15 µM
[7]
  IC50 at 48 h: 19 µM
[8]
  IC50 at 48 h: 9 µM
[9]
  IC50 at 48 h: > 25 µM
[10]
  IC50 at 48 h: 18 µM

## CCCCCCCC/C=C\CCCCCCC[C@H](O)C[C@@H]1C=CCCN1C
[1]
  IC50 at 48 h: 15 µM
MDA-MB-435 [2]
  mortality: 30%
MDA-MB-435 [3]
  mortality: 40%
[4]
  IC50 at 48 h: 24 µM
[5]
  IC50 at 48 h: 14 µM
[6]
  IC50 at 48 h: 19 µM
[7]
  IC50 at 48 h: 18 µM
[8]
  IC50 at 48 h: 6 µM
[9]
  IC50 at 48 h: > 25 µM
[10]
  IC50 at 48 h: 25 µM

## CCCCCCCC/C=C\CCCCCCCC(Cc1ccccn1)OC (stereo unspecified)
MDA-MB-435 [2]
  mortality: 20%
MDA-MB-435 [3]
  mortality: 25%
